# Screening data (PubChem BioAssay)
# T cell HTS: T cell immune modulation candidate; 2C CD8+ T cell-vesicle binding, flow cytometry; active compounds read low; response (vesicle binding), % at 7 µM; 330,000 tested, 0.068% active; AID 2052;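 active = response, share of CD8 T cells binding vesicles, and their 90th percentile fluorescence all below set limits, cut at about 80% in these data, passing the limit was not always enough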;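 note: values below 100% mean blocked vesicle binding to the CD8+ T cells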
#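 Material: murine 2C transgenic CD8+ T lymphocytes / Also added: QL9-peptide-loaded Drosophila micro-vesicles bearing Ld, ICAM-1 and B7-1 / Schedule: binding step 1.5 h, 37 °C, antibody labelling 20 min, ice / Signal: flow cytometry, PE anti-B7-1 (FL2) versus Alexa647 anti-CD8 (FL8), PFA-fixed / Evaluation: percent CD8+ FL2 mean versus row control / Benchmarks: naked versus QL9-loaded vesicles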
# PP1 inh: PP1-alpha (human) inhibition in PP5 counter-screen. P62136. purified PP1alpha, OMFP fluorescence. inhibition, % at 6.7 µM. 320,000 tested, 0.9% active. AID 2235;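 active = inhibition above the mean inhibition of all tested compounds plus 3 SD, computed separately for each screening campaign, cut at about 15% in these data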
# HTR2A ag: agonists of mouse serotonin 5-HT2A receptor (HTR2A) | P35363 | CHO-K1 mHTR2A beta-arrestin complementation, luminescence; percent of 30 µM serotonin response | activation, % at 7.6 µM | 360,000 tested, 0.66% active;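 active = activation above a run cutoff, the mean activation of all tested compounds plus 3 SD, cut at about 14% in these data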;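 note: 0% = plate median of compound wells and 100% = 30 µM serotonin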
# PP5 inh: PP5 (human) phosphatase inhibition | 320,000 tested, 0.18% active | P53041 | purified PP5c, OMFP substrate fluorescence | inhibition, % at 6.7 µM | AID 1987;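 active = inhibition above the campaign's mean inhibition across all tested compounds plus 3 SD, cut at about 9.5% in these data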;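 note: 0% = DMSO only and 100% = 100 µM cantharidin control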
# Target sequence (P53041 whole entry, looked up): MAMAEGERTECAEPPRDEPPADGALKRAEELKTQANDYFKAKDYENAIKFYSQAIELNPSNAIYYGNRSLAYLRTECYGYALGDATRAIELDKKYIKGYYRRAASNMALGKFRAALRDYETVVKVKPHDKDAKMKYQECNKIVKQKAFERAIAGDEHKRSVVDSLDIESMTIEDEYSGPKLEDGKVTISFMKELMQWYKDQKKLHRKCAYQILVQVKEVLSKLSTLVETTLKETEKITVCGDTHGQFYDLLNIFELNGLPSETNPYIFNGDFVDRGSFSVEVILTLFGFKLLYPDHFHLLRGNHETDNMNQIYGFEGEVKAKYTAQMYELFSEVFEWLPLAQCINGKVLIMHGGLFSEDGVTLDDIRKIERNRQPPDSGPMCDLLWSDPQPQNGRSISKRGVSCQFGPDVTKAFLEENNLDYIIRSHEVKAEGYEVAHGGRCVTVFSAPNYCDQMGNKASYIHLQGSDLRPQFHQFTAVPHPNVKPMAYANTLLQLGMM
# JMJD2C inh: human JMJD2C demethylase inhibition; Q9H3R0; GST-JMJD2C(1-420) H3K9me3 demethylation, DELFIA europium; inhibition, % at 2.35 µM; 330,000 tested, 0.069% active;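 active = more than half of a compound's replicate wells show inhibition beyond 50%, single wells judged on their own value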;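 note: signal counts dimethyl H3K9 product captured on neutravidin plate; 0% = median of DMSO wells and 100% = 0.3 times that DMSO median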
# PP1 confirm: human PP1 phosphatase inhibition, confirmation; shares compounds with PP1 inh; purified PP1alpha, OMFP substrate fluorescence; inhibition, % at 6.7 µM; 1,900 tested, 52% active;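 active = mean PP1 inhibition above a set limit taken from the earlier primary screen, cut at about 15% in these data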
# PP5 inh counter: counter-screen for PP1 inhibitors: human PP5 phosphatase inhibition | 1,900 tested, 4% active | shares compounds with PP1 inh | purified PP5c, OMFP fluorescence | inhibition, % at 6.7 µM;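 active = mean PP5 inhibition over triplicate wells above about 9.5% taken from the earlier PP1 screen, limit read from the data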
# An asterisk follows results filed as active; x = no result shown. Sampled rows, rich in hits. Any-hit rate of the full collection: about 1.7%.
SMILES,T cell HTS,PP1 inh,HTR2A ag,PP5 inh,JMJD2C inh,PP1 confirm,PP5 inh counter
CCOC(=O)C(=CNc1ccc(N2CCOCC2)cc1)C(=O)OCC,468.2,-3.9,1.2,1.0,-10.0,x,x
O=C(NNC(=O)C12CC3CC(CC(C3)C1)C2)[C@@H]1C[C@H]1c1ccccc1,355.5,-1.4,-1.1,1.9,-36.4,x,x
CC(=O)Nc1ccc2nc(SCC(=O)N3CCOCC3)sc2c1,134.8,-3.9,-1.9,3.2,-16.2,x,x
COc1ccc(/C=C/c2nnc(NC(=O)COc3ccccc3)s2)cc1,118.9,-0.4,-1.4,-1.5,-4.9,x,x
O=C(Nc1nc(-c2ccccn2)cs1)c1ccc(-c2ccccc2F)o1,144.3,19.5*,0.8,3.2,-0.2,30.5*,12.2*
O=C(N/N=C/c1ccc(O)cc1O)C(=O)N/N=C/c1ccc(O)cc1O,253.5,53.2*,-1.4,-3.0,-18.3,29.7*,-7.3
O=[N+]([O-])c1nc2ccccc2[nH]1,x,x,-5.1,x,x,x,x
Cc1ccc(CSc2nccc(-c3c(C)nc4ccccn34)n2)cc1,452.1,-1.9,1.7,3.4,-43.8,x,x
COc1ccc(C2CC(=O)CCN2S(=O)(=O)c2ccc(C)cc2)cc1 (configuration not stated),x,x,8.2,x,x,x,x
CCOC(=O)c1c(NC(=O)/C=C/C(=O)O)sc(C)c1-c1ccc(C(C)(C)C)cc1,294.3,18.2*,6.4,1.0,18.2,18.0*,0.1
COc1cc(Cl)c(C)cc1NC(=O)c1ccccc1NC(=O)CN1CCN(C(C)=O)CC1,x,x,0.4,x,x,x,x
Cc1ccc(NC(=O)/C(C#N)=C/c2cn(CC(=O)NCc3ccco3)c3ccccc23)cc1C,89.3,31.8*,3.0,0.6,6.8,31.0*,-1.4
O=C(OCC(=O)N1CCOCC1)c1cccc(S(=O)(=O)Nc2ccc(F)cc2)c1,318.8,-2.5,6.1,1.7,-8.3,x,x
O=C(NCC(=O)N1CCN(S(=O)(=O)c2ccc3c(c2)OCCO3)CC1)c1ccccc1Cl,381.1,0.7,1.0,-0.3,-6.5,x,x
CCn1c(SCC(=O)Nc2nc3ccccc3s2)nc2c(c1=O)SC(C)C2 (configuration not stated),269.8,3.4,x,4.3,-3.3,x,x
O=C(O)c1ccc(N/N=C/c2ccc(OC(=O)c3cccc(Cl)c3)cc2)cc1,220.0,52.5*,-1.2,0.6,5.3,14.2,-1.1
O=C1CC(C(=O)N2CCN(S(=O)(=O)c3cccc(F)c3)CC2)CN1Cc1ccccc1Cl (configuration not stated),440.4,0.1,0.2,2.7,14.0,x,x
O=c1[nH]c(NCCO)nc2c1C1(CCCCC1)Cc1ccccc1-2,353.4,18.6*,-6.3,1.0,x,2.5,0.3
Cc1ccc(/C=C/c2ccc3cccc(O)c3n2)s1,253.2,19.8*,-10.1,2.6,-4.7,15.5*,2.0
Cc1cc(Cl)c(S(=O)(=O)N2CCN(c3ccc(F)cc3)CC2)cc1OCC(N)=O,310.8,-1.0,-4.2,2.6,5.3,x,x
COc1ccc([N+](=O)[O-])cc1NC(=O)CS(=O)(=O)c1ccc(C)cc1,315.8,-0.5,-0.8,-1.5,3.5,x,x
Cc1sc(NC(=O)C2C3CCC(O3)C2C(=O)O)nc1-c1ccc(CC(C)C)cc1 (configuration not stated),254.9,77.8*,2.4,78.9*,4.3,35.2*,37.9*
O=c1cc(-c2ccccc2)nc2c(-c3ccccc3)c(C(F)(F)F)[nH]n12,577.6,33.4*,7.3,2.0,-5.6,33.4*,0.3
CCOC(=O)c1cc(-c2cccs2)nc2c1c(C)nn2-c1ccccn1,166.4,22.6*,3.3,1.0,-5.7,24.7*,-2.0
COc1cc(OC)cc(C(=O)Nc2cccc3cccnc23)c1,155.6,-0.2,2.2,1.6,-19.6,x,x
O=C(O)c1ccc2ncsc2c1,465.4,18.9*,3.3,4.3,-2.2,37.4*,1.3
CCOc1ccc(N=Nc2c(=O)[nH]n3c(=O)cc(C)[nH]c23)cc1,220.2,18.7*,-4.8,8.7,5.3,6.5,-7.4
